In ChEMBL document CHEMBL1147705, “Imidazolylpyrimidine based CXCR2 chemokine receptor antagonists” (Bioorg Med Chem Lett, 2006):

Columns and labels:
[1] = molecular target: T1, C-X-C chemokine receptor type 2 (Homo sapiens, UniProt P25025); experiment: Binding affinity to human CXCR2 receptor transfected in CHO cell; assay type: cell-based
T1 sequence (P25025 whole entry): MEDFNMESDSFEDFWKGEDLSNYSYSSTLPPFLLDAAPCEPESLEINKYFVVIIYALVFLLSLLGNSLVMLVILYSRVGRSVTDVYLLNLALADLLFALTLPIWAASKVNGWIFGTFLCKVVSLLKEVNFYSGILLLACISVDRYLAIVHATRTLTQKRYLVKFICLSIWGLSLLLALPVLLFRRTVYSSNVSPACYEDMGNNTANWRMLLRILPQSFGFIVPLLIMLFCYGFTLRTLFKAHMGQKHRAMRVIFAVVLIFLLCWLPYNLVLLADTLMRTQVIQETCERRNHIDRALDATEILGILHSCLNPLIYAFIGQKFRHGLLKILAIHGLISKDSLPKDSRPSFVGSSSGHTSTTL

[2] = Oral bioavailability in rat at […], iv and po; assay type: ADME, organism-based; conditions: in vivo
[3] = Stability in rat liver microsome at 10 uM after 30 min; assay type: ADME; conditions: liver microsomes, read-out: Stability
How it was run: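 Compound at 10 µM incubated with rat liver microsomal enzyme (300 nM) for 30 min at 37 °C; percent of parent remaining after 30 min quantified by LC. Values are means of at least two experiments, standard deviation <±30%.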

[4] = Cmax in dog at 4 umol/kg, po; assay type: ADME, organism-based, Canis lupus familiaris; design: dose 4 umol/kg, route oral; conditions: in vivo
[5] = Volume of distribution in dog at 2 umol/kg, iv and 4 umol/kg, po; assay type: ADME, organism-based, Canis lupus familiaris; conditions: in vivo, read-out: Vdss
[6] = Half life in rat at 4 umol/kg, iv and po; assay type: ADME, organism-based; conditions: in vivo
How it was run: (§1)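 Rats (n = 3) dosed 4 µmol/kg by iv and po routes; plasma pharmacokinetic profile followed after each route to derive the parameters.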

[7] = AUC (infinity) in dog at 4 umol/kg, po; assay type: ADME, organism-based, Canis lupus familiaris; design: dose 4 umol/kg, route oral, time infinity; conditions: plasma
[8] = Volume of distribution in rat at 4 umol/kg, iv and po; assay type: ADME, organism-based; conditions: in vivo, read-out: Vdss; how it was run: as §1
[9] = Half life in dog at 2 umol/kg, iv and 4 umol/kg, po; assay type: ADME, organism-based, Canis lupus familiaris; conditions: in vivo
[10] = Clearance in rat at 4 umol/kg, iv and po; assay type: ADME, organism-based; conditions: in vivo; how it was run: as §1
[11] = Clearance in dog at 2 umol/kg, iv and 4 umol/kg, po; assay type: ADME, organism-based, Canis lupus familiaris; conditions: in vivo
[12] = AUC (infinity) in rat at 4 umol/kg, po; assay type: ADME, organism-based; design: dose 4 umol/kg, route oral, time infinity; conditions: plasma; how it was run: as §1
[13] = Cmax in rat at 4 umol/kg, po; assay type: ADME, organism-based; design: dose 4 umol/kg, route oral; conditions: in vivo; how it was run: as §1
[14] = Oral bioavailability in dog at 2 umol/kg, iv and 4 umol/kg, po; assay type: ADME, organism-based, Canis lupus familiaris; conditions: in vivo

SMILES | Ki [1] [nM] | remaining at 0.5 h, 10 µM [3] [%] | further results
CCCCc1cc(N[C@@H](CC(C)C)C(=O)NCCCOCC)nc(-n2cnc(-c3ccccc3)c2)n1 | 100 | 2 | 
CCCCc1cc(N[C@@H](CC(C)C)C(=O)NCCCOCC)nc(-n2ccnc2C)n1 | > 10000 | 27 | 
CCCCc1cc(N[C@@H](CC(C)C)C(=O)NCCCOCC)nc(-n2cnc(C)c2)n1 | 90 | 25 | 
CCCCc1cc(N[C@@H](CC(C)C)C(=O)NCCCOCC)nc(-n2cnc(-c3ccc(N)cc3)c2)n1 | 600 |  | 
CCCCc1cc(N[C@@H](CC(C)C)C(=O)NCCCOCC)nc(-n2cnc(-c3ccc(F)cc3)c2)n1 | 37 | 20 | 
CCCCCCCCSc1cc(N[C@@H](CC(C)C)C(=O)NCCCOCC)nc(-n2ccnc2)n1 | 60 | 26 | 
CCCc1cc(N[C@@H](CC(C)C)C(=O)NCCCOCC)nc(-n2cnc(-c3cccc(OC(F)(F)F)c3)c2)n1 | 35 | 55 | bioavailability [2]: 7%
CCOCCCNC(=O)[C@H](CC(C)C)Nc1ccnc(-n2cnc(-c3ccc(OC(F)(F)F)cc3)c2)n1 | 200 | 5 | bioavailability [2]: 4%
CCOCCCNC(=O)[C@H](CC(C)C)Nc1cc(C)nc(-n2cnc(-c3ccc(OC(F)(F)F)cc3)c2)n1 | 44 | 67 | bioavailability [2]: 22%
CCCc1cc(N[C@@H](CC(C)C)C(=O)NCCCOCC)nc(-n2cnc(-c3ccc(OC(F)(F)F)cc3)c2)n1 | 25 | 74 | Cmax [4]: 300 nM; bioavailability [2]: 33%; Vd [5]: 2.79 L/kg; half-life [6]: 2.7 h; AUC(0-inf) [7]: 1.39 µM·h; Vd [8]: 1.99 L/kg; half-life [9]: 1.1 h; clearance [10]: 9.83 mL/min/kg; clearance [11]: 12.1 mL/min/kg; AUC(0-inf) [12]: 2.43 µM·h; Cmax [13]: 660 nM; bioavailability [14]: 25%
CCCCc1cc(N[C@@H](CC(C)C)C(=O)NCCCOCC)nc(-n2cnc(C(C)(C)C)c2)n1 | 85 | 13 | 
CCCCc1cc(N[C@@H](CC(C)C)C(=O)NCCCOCC)nc(-c2cccnc2)n1 | 750 | 36 | 

Now from value to compound, other results behind:

Ki [1] [nM] | remaining at 0.5 h, 10 µM [3] [%] | SMILES | further results
57 | 77 | CCOCCCNC(=O)[C@H](CC(C)C)Nc1cc(CC)nc(-n2cnc(-c3ccc(OC(F)(F)F)cc3)c2)n1 | bioavailability [2]: 18%
17 | 66 | CCCCc1cc(N[C@@H](CC(C)C)C(=O)NCCCOCC)nc(-n2cnc(-c3ccc(OC(F)(F)F)cc3)c2)n1 | bioavailability [2]: 7%
14 | 80 | CCCCc1cc(N[C@@H](CC(C)C)C(=O)NCCCOCC)nc(-n2cnc(-c3ccc(C(F)(F)F)cc3)c2)n1 | 
160 | 48 | CCCCc1cc(N[C@@H](CC(C)C)C(=O)NCCCOCC)nc(-n2cnc(-c3ccc([N+](=O)[O-])cc3)c2)n1 | 
43 | 50 | CCCCc1cc(N[C@@H](CC(C)C)C(=O)NCCCOCC)nc(-n2cnc(-c3ccc(C#N)cc3)c2)n1 | 
> 10000 | 30 | CCCCc1cc(N[C@@H](CC(C)C)C(=O)NCCCOCC)nc(-n2cncn2)n1 | 
27 | 54 | CCCCc1cc(N[C@@H](CC(C)C)C(=O)NCCCOCC)nc(-n2cnc(-c3ccc(Cl)cc3)c2)n1 | 
42 | 30 | CCCCc1cc(N[C@@H](CC(C)C)C(=O)NCCCOCC)nc(-n2cnc(-c3ccc(OC)cc3)c2)n1 | 
120 | 36 | CCCCCCCCc1cc(N[C@@H](CC(C)C)C(=O)NCCCOCC)nc(-n2ccnc2)n1 | 
> 5000 | 52 | CCCCc1cc(N[C@@H](CC(C)C)C(=O)NCCCOCC)nc(-c2ccncc2)n1 | 
6000 | 83 | CCOCCCNC(=O)[C@H](CC(C)C)Nc1cc(C(C)(C)C)nc(-n2ccnc2)n1 | 
50 | 13 | CCCc1cc(N[C@@H](CC(C)C)C(=O)NCCCOCC)nc(-n2cnc(-c3ccccc3OC(F)(F)F)c2)n1 | bioavailability [2]: 5%
290 | 50 | CCCCCCc1cc(N[C@@H](CC(C)C)C(=O)NCCCOCC)nc(-n2ccnc2)n1 | 
40 | 35 | CCCCc1cc(N[C@@H](CC(C)C)C(=O)NCCCOCC)nc(-n2cnc(-c3ccc(C)cc3)c2)n1 | 
1700 | 68 | CCCCc1cc(N[C@@H](CC(C)C)C(=O)NCCCOCC)nc(-n2ccnc2)n1 | 
32 | 65 | CCCCc1cc(N[C@@H](CC(C)C)C(=O)NCCCOCC)nc(-n2cnc(-c3ccc(O)cc3)c2)n1 | 
